We go through 28 compounds from ChEMBL document CHEMBL1141125, “Heteroaryl-substituted naphthalenes and structurally modified derivatives: selective inhibitors of CYP11B2 for the treatment of congestive heart failure and myocardial fibrosis” (J Med Chem, 2005).

Molecules are shown by their SMILES. In brackets after ≈: the same amount, converted by molar mass.

For data set [1], the target named is T1, Cytochrome P450 11B2, mitochondrial (Homo sapiens, UniProt P19099).
T1 sequence (P19099 whole entry): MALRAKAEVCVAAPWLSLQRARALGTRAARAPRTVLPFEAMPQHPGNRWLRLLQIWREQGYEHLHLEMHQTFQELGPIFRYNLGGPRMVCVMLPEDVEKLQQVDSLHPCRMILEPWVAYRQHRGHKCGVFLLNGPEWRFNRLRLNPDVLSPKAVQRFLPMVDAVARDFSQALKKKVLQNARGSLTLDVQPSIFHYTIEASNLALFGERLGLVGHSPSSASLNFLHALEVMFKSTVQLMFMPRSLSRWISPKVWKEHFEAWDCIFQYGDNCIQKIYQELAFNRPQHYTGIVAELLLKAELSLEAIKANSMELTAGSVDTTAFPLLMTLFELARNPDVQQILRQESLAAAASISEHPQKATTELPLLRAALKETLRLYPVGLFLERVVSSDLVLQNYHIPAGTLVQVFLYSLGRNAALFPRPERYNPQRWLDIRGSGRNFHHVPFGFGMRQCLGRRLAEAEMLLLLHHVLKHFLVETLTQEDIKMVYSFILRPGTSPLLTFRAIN
The data set can be described thus: Inhibitory concentration against human cytochrome P450 11B2 expressed in V79 MZh hamster lung fibroblasts, incubated with [14C]deoxycorticosterone.

In data set [2] the target is T1, Cytochrome P450 11B2, mitochondrial. The data set can be described thus: Percent inhibition against human cytochrome P450 11B2 expressed in fission yeast, incubated with [14C]deoxycorticosterone. Also on record: concentration or dose not given beside the values.
The species entered for data set [3] is Homo sapiens. The data set can be described thus: Ratio between inhibitory concentration of cytochrome P450 11B1 to cytochrome P450 11B2. Summed up:
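Confluent V79 MZh hamster lung fibroblasts expressing human CYP11B1 or CYP11B2, in DMEM. Preincubated 60 min at 37 °C with inhibitor at three or more concentrations. [4-14C]11-deoxycorticosterone substrate, 100 nM. Incubation 120 min for CYP11B1 and 40 min for CYP11B2; controls without inhibitor. Ethyl acetate extraction, then HPTLC with phosphoimager quantification, giving IC50.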

The target of data set [4] is T2, Cytochrome P450 11B1, mitochondrial (Homo sapiens, UniProt P15538).
T2 sequence (P15538 whole entry): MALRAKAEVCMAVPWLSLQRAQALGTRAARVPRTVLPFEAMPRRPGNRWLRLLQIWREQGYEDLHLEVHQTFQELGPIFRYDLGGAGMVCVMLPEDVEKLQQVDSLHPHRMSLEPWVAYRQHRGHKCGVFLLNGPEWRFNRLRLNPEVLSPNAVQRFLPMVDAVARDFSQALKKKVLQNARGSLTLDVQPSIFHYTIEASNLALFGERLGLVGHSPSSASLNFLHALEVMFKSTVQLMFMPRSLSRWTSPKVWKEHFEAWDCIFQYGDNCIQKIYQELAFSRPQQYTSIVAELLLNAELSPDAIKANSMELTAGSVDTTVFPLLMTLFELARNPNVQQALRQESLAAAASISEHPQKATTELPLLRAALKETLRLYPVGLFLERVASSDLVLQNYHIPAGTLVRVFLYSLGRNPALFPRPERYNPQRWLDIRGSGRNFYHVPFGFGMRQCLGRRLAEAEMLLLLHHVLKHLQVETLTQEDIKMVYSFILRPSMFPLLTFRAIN
As to the kind of experiment: Inhibitory concentration against human cytochrome P450 11B1 expressed in V79 MZh hamster lung fibroblasts, incubated with [14C]deoxycorticosterone.

Data set [5] can be described thus: Solubility calculated with ACD/I-lab at pH 7.4. The settings on record: read-out: S.
In data set [6] the target is T3, Aromatase (Homo sapiens, UniProt P11511).
T3 sequence (P11511 whole entry): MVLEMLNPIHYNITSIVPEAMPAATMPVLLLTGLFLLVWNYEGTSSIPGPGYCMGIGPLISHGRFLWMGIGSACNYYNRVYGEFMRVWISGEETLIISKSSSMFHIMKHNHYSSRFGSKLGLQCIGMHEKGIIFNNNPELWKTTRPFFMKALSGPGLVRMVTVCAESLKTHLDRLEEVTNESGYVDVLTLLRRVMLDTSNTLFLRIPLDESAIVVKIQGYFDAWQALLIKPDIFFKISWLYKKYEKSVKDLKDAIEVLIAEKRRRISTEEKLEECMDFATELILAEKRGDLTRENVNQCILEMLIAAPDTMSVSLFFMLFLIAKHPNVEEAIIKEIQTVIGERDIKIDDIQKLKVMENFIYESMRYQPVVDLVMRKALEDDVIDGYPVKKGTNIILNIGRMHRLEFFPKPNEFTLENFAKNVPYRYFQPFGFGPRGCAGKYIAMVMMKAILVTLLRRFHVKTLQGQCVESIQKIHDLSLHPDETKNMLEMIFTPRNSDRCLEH

In data set [7] the target is T4, Steroid 17-alpha-hydroxylase/17,20 lyase (Homo sapiens, UniProt P05093).
T4 sequence (P05093 whole entry): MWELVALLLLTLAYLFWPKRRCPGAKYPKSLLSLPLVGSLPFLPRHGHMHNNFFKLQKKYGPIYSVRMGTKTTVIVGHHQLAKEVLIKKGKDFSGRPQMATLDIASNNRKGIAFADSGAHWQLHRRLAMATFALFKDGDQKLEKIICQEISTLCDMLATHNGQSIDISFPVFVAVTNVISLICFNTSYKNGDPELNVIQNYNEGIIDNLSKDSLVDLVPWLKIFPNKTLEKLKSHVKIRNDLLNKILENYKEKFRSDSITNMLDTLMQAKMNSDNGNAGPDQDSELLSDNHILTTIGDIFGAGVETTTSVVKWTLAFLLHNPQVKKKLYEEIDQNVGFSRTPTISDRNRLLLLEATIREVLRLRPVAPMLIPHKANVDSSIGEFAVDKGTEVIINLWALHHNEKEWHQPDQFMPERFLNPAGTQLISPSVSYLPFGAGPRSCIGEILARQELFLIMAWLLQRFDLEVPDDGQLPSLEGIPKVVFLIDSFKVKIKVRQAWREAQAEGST
As to the kind of experiment: Percent inhibition against recombinant human cytochrome P450 17A1 using progesterone. Also on record: concentration or dose not given beside the values.

Data set [8] deals with T5, CYP11B1 (Homo sapiens, UniProt P15538).
T5 sequence (P15538 whole entry): T2 sequence (P15538 whole entry)
As to the kind of experiment: Inhibitory concentration against human cytochrome P450 11B1 expressed in V79 MZh hamster lung fibroblasts, incubated with [14C]deoxycorticosterone. The settings on record: human, V79 MZh hamster lung fibroblasts expressing human CYP11B1, probe [14C]deoxycorticosterone.

The target of data set [9] is Cytochrome P450 3A4 (Homo sapiens, UniProt P08684). The data set can be described thus: Inhibition percent against human hepatic cytochrome P450 3A4 enzyme at 50 uM concentration; no inhibition. It is filed as ADME.
Sequence of Cytochrome P450 3A4 (P08684 whole entry): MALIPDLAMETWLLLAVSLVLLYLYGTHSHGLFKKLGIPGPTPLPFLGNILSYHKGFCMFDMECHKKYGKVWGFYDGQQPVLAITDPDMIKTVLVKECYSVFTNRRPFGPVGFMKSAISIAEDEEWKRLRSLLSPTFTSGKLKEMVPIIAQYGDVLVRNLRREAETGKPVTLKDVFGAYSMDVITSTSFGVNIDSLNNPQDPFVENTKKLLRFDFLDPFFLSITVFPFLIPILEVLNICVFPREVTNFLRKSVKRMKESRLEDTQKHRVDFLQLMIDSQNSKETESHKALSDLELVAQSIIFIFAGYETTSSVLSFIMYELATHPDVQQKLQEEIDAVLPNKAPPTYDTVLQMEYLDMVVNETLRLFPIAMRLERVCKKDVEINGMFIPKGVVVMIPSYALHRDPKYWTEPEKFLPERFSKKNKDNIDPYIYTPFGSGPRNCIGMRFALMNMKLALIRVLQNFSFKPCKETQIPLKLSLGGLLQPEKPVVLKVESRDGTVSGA
The target in data set [10] is Cytochrome P450 2D6 (Homo sapiens, UniProt P10635). The data set can be described thus: Inhibition percent against human hepatic cytochrome P450 2D6 enzyme at 20 nM concentration; no inhibition.
Sequence of Cytochrome P450 2D6 (P10635 whole entry): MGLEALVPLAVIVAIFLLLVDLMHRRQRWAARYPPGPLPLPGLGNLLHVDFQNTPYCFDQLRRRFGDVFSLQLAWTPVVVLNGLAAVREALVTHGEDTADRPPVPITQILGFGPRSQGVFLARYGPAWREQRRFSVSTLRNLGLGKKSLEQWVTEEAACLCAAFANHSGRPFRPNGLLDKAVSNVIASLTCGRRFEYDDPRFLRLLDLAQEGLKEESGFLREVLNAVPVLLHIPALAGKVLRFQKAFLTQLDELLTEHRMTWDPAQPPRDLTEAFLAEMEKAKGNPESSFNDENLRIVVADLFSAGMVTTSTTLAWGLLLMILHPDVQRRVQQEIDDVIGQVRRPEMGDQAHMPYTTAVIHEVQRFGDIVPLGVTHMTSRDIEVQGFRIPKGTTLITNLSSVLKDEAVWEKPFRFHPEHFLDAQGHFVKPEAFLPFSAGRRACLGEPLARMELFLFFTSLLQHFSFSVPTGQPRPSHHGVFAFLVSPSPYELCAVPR
For data set [11], the target named is T1, Cytochrome P450 11B2, mitochondrial. The data set can be described thus: Inhibitory concentration against human cytochrome P450 11B2 expressing in V79 MZh cells using [14C]deoxycorticosterone as substrate measured by screening assay. It is filed as cell-based.

Turning to `c1ccc2cc(-c3cnco3)ccc2c1`, inhibition in data set [1] was half-maximal at 12 nM (IC50). This compound also registered an Inhibition in [2] of 11%. Also, in [3], the Selectivity factor stood at 66.

On to `COc1ccc2ccc(-c3cccnc3)c(Cl)c2c1`, for which, in data set [3], the Selectivity factor came to 94. In addition, the figures for the IC50 in data set [4] and in data set [6] were 2720 nM and above 36000 nM, respectively. Moreover, the solubility in [5] is 14 µM (≈ 3.78 µg/mL). The Inhibition in data set [7] is 94%.

On to `COc1ccc2cc(-c3ccncc3)ccc2c1`, for which the Inhibition in [2] is given as 0%.

Compound `CCCOc1ccc2cc(-c3cccnc3)ccc2c1` displayed an Inhibition in data set [2] of 36%.

Take `COc1ccc2cc(-c3cccnc3)ccc2c1Br`: the Selectivity factor in data set [3] was found to be 136. This compound registered an IC50 in data set [4] of 4480 nM. For the same compound, the solubility in data set [5] is 39 µM (≈ 12.3 µg/mL).

As to `c1ccc2cc(-c3cnc[nH]3)ccc2c1`, the IC50 in data set [1] turned out to be 296 nM; in data set [8], 207 nM. For the same compound, in [2], the Inhibition came out at 41%. Moreover, the Selectivity factor in data set [3] came to 0.7.

Regarding `NC(=O)c1ccc2cc(-c3cccnc3)ccc2c1`, the Inhibition in data set [2] amounted to 0%.

`COc1ccc2c(Cl)c(-c3cccnc3)ccc2c1Cl`: in data set [3], the Selectivity factor is 174. For the same compound, it took 4900 nM to reach half-maximal inhibition in data set [4] (IC50). Besides, in data set [5], the solubility is 7.2 µM (≈ 2.19 µg/mL). For the same compound, in data set [7], the Inhibition turned out to be 83%.

Turning to `CCOc1ccc2cc(-c3cccnc3)ccc2c1`, the Inhibition result in data set [9] and in [10] was “Not Active” in each case. The Selectivity factor in data set [3] stood at 451. The same compound yielded an IC50 in data set [4] of 5420 nM.

Consider `c1ccc2ncc(-n3ccnc3)cc2c1`, for which the IC50 in data set [1] was 604 nM; in data set [4], 6340 nM. This compound also returned an Inhibition in [2] of 17%. The Selectivity factor in [3] came to 10.

`Oc1ccc2cc(-c3cccnc3)ccc2c1`: the solubility in data set [5] was 230 µM (≈ 50.9 µg/mL).

Take `COc1ccc2cc(-n3ccnc3)ccc2c1`: the results for the IC50 in [1], in data set [11] and in [4] were 218 nM, 218 nM and 849 nM, respectively. This compound also had an Inhibition in data set [2] of 49%. For the same compound, in data set [3], the Selectivity factor stood at 4.

In turn, `COc1cc2ccccc2cc1-c1cccnc1` returned an Inhibition in [2] of 30%. In addition, in [11], the IC50 was above 500 nM.

For the compound `CNC(=O)c1ccc2cc(-c3cccnc3)ccc2c1`, the Inhibition in [2] turned out to be 0%.

In the case of `COc1ccc2cc(-c3cccnc3)ccc2c1`, the solubility in data set [5] was 79 µM (≈ 18.6 µg/mL). For the same compound, the Inhibition in [7] was found to be 72%.

For `c1cncc(-c2cnc3ccccc3n2)c1`, the Inhibition in data set [2] was determined as 13%.

`c1cncc(-c2ccc3ccccc3c2)c1`: the solubility in data set [5] is 200 µM (≈ 41.1 µg/mL).

As to `COc1ccc2cc(-c3cccnc3)ccc2c1-c1cccnc1`, the Inhibition in [2] amounted to 9%.

In the case of `COc1ccc2cc(-c3cccnc3)ccc2c1Cl`, the Selectivity factor in data set [3] turned out to be 192. In data set [4], the IC50 is 2520 nM. The solubility in data set [5] was 7.6 µM (≈ 2.05 µg/mL).

Take `COc1cc2ccccc2cc1-n1ccnc1`: the figures for the IC50 in data set [1], in data set [11] and in data set [4] were 19 nM, 19.1 nM and 81 nM, respectively. In addition, the Inhibition in [2] worked out at 87%. Moreover, the Selectivity factor in data set [3] came to 4.

For the compound `N#Cc1ccc(C2CCCc3cncn32)cc1` (stereo not drawn) [FADROZOLE], the Inhibition in data set [7] is reported as 5%.

Regarding `N#Cc1ccc2cc(-c3cccnc3)ccc2c1`, the Selectivity factor in [3] turned out to be 238. The solubility in data set [5] is 160 µM (≈ 36.8 µg/mL). Besides, the IC50 in data set [6] is above 36000 nM. Besides, in data set [7], the Inhibition worked out at 73%.

In the case of `Cn1cncc1-c1ccc2ccccc2c1`, the Inhibition in [2] is recorded as 28%.

As for `COC(=O)c1ccc2cc(-c3cccnc3)ccc2c1`, in data set [1], the IC50 was 72 nM. Besides, the Inhibition in [2] is 74%. In addition, the Selectivity factor in [3] came to 145. In addition, the solubility in [5] was 71 µM (≈ 18.7 µg/mL).

Take `Brc1ccc2cc(-c3cccnc3)ccc2c1`: the Selectivity factor in data set [3] came to 196. In addition, the IC50 in [4] is 2940 nM; in data set [6], above 36000 nM. For the same compound, the solubility in [5] was 1.3 µM (≈ 0.369 µg/mL).

`c1ccc2cc(-n3ccnc3)ccc2c1`: the IC50 in data set [1] came out at 39 nM; in [11] it was 38.5 nM; in data set [4] it was 1320 nM. Further, the solubility in [5] was 280 µM (≈ 54.4 µg/mL).

For `c1ccc(COc2ccc3cc(-c4cccnc4)ccc3c2)cc1`, the Inhibition in data set [2] turned out to be 3%.

`c1cncc(-c2cc3ccccc3c3ccccc23)c1` returned an Inhibition in data set [2] of 27%. The compound further gave an IC50 in data set [4] of 7550 nM.
